Assay results: ChEMBL document CHEMBL2203205 (Eur J Med Chem, 2012)

Key:
[1] = biological target: T1, Alpha-2B adrenergic receptor (Homo sapiens, UniProt P18089); assay: Inhibition of alpha2B adrenergic receptor
T1 sequence (P18089 whole entry): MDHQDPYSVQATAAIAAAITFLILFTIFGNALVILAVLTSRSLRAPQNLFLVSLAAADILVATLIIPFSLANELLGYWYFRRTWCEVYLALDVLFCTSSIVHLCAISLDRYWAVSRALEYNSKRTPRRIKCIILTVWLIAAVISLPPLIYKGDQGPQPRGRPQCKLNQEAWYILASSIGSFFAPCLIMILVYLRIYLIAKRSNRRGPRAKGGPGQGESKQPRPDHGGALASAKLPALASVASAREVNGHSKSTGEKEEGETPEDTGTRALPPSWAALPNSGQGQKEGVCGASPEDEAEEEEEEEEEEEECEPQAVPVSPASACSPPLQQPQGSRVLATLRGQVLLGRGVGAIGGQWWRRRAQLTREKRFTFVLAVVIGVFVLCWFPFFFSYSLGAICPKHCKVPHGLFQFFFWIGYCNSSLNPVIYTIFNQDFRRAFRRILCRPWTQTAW
Outline: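 Binding assay from a broad screen, with a reference compound tested concurrently. Specific binding was total minus nonspecific binding (excess unlabelled ligand). IC50 and Hill coefficient came from non-linear regression of competition curves using mean replicate values.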

[2] = biological target: T2, Muscarinic acetylcholine receptor M2 (Homo sapiens, UniProt P08172); assay: Inhibition of muscarinic M2 receptor
T2 sequence (P08172 whole entry): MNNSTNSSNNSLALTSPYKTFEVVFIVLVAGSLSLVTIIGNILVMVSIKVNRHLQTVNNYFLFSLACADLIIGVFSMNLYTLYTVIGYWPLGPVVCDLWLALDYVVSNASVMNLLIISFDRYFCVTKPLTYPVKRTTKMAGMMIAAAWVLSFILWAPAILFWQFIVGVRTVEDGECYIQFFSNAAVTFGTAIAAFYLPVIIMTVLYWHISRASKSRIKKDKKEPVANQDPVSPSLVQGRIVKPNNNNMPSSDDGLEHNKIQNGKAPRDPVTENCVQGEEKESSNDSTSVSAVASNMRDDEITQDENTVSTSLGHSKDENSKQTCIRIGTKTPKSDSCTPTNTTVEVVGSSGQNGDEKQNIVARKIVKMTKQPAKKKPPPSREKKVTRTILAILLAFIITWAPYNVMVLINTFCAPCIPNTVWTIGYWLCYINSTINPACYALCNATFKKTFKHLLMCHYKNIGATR
Outline: (§1)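 Radioligand competition binding, run first as a single-concentration broad screen at […], then as concentration-response for follow-up targets, with the reference compound tested in parallel. Specific binding is total minus binding in excess unlabelled ligand, expressed as % of control specific binding. IC50 and Hill coefficient come from non-linear Hill-equation regression of competition curves built from mean replicate values.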

[3] = biological target: T3, Alpha-1B adrenergic receptor (Homo sapiens, UniProt P35368); assay: Inhibition of alpha1B adrenergic receptor; outline: as §1
T3 sequence (P35368 whole entry): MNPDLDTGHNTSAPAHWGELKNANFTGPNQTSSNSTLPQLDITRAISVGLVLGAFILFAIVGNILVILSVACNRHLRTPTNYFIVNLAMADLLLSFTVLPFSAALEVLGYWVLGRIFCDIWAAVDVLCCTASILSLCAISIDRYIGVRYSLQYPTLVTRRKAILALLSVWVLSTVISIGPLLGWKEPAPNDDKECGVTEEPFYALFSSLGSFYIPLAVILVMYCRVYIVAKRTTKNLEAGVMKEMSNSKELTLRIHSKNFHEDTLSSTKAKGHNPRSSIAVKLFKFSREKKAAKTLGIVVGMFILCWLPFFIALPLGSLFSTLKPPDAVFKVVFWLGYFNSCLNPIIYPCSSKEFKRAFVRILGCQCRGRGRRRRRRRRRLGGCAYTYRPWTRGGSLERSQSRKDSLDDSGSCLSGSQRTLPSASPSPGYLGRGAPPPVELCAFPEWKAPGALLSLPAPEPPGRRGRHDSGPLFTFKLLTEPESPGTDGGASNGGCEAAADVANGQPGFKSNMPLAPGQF

[4] = AUC in Sprague-Dawley rat at 3 mg/kg, iv; type: ADME, organism-based; parameters: dose 3 mg/kg, route intravenous; conditions: plasma
Outline: (§2)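 Male Sprague-Dawley rats dosed intravenously (3 mg/kg) and orally (10 mg/kg). PK parameters came from non-compartmental analysis of plasma concentration vs time curves.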

Cytochrome P450 2D6 = Cytochrome P450 2D6 (Homo sapiens, UniProt P10635); assay: Inhibition of human CYP2D6; type: ADME
Chain of Cytochrome P450 2D6 (P10635 whole entry): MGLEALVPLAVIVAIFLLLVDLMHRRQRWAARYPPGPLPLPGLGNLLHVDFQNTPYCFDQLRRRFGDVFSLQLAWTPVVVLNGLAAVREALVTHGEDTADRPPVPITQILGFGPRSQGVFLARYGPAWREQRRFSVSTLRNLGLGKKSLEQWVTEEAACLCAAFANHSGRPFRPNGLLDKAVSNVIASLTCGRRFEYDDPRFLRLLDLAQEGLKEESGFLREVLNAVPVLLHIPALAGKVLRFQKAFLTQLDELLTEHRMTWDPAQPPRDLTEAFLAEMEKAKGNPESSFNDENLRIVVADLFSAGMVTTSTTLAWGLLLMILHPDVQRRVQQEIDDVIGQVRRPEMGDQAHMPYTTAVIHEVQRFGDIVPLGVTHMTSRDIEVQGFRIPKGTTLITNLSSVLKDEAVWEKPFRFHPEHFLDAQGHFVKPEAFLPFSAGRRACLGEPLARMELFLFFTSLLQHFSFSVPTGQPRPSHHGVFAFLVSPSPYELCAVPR

[5] = biological target: T4, Alpha-1A adrenergic receptor (Homo sapiens, UniProt P35348); assay: Inhibition of alpha1A adrenergic receptor; outline: as §1
T4 sequence (P35348 whole entry): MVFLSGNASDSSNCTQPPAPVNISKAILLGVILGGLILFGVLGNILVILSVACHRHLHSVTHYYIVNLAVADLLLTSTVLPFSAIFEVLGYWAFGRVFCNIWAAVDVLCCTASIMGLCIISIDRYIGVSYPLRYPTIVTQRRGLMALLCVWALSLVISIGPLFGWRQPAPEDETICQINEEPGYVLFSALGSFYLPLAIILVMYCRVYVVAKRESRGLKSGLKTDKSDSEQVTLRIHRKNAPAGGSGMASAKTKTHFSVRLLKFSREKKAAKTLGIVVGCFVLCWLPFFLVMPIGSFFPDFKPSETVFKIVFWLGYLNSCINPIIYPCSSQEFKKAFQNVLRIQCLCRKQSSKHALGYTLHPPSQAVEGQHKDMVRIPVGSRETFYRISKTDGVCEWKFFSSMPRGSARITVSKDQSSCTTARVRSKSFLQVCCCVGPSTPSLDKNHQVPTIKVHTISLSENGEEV

[6] = Tmax in Sprague-Dawley rat at 10 mg/kg, po; type: ADME, organism-based; parameters: dose 10 mg/kg, route oral; conditions: in vivo; outline: as §2
[7] = Volume of distribution at steady state in Sprague-Dawley rat at 3 mg/kg, iv; type: ADME, organism-based; parameters: dose 3 mg/kg, route intravenous; conditions: in vivo, read-out: Vdss; outline: as §2

IC50 [1]: 32000 nM
IC50 [2]: 3600 nM
IC50 [3]: 1800 nM
AUC [4]: 95.2 ng·h/mL
IC50 (Cytochrome P450 2D6): 750 nM
IC50 [5]: 1900 nM
Tmax [6]: 2 h
Vd [7]: 330 L/kg
SMILES: N=C(Nc1ccc2c(c1)CCN2C1CCNCC1)c1cccs1
